The target in experiment [1] is T1, Neuronal acetylcholine receptor (Rattus norvegicus) (UniProt P04757+P09483+P12389+P12390+P12392+P43144+Q9JLB5+P12391+P43143+P20420+Q05941). As to the kind of experiment: Compounds was evaluate for their ability to enhance (+/-)-[3H]nicotine binding at a dose range 2.5*10e-9-2.5*10e-5 M was reported. The format is protein-complex assay. Put shortly: (§1)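 Whole-brain P2 fraction from female Sprague-Dawley rats (200–300 g), prepared at 4 °C, ~2 mg protein per tube. […] Nonspecific binding defined with 10^-2 M (-)-nicotine. Triplicates, usually four homogenates. Enhancement assessed by two-way ANOVA or pooled t-test.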

For experiment [2], the target named is Neuronal acetylcholine receptor. The format is tissue-based, Brain.
Experiment [3] concerns the target T1, Neuronal acetylcholine receptor (Rattus norvegicus).
Experiment [4] has as its target Neuronal acetylcholine receptor.
In experiment [5] the target is T1, Neuronal acetylcholine receptor (Rattus norvegicus). The source holds these as a separate data set.
For experiment [6], the target named is Neuronal acetylcholine receptor. The format is tissue-based, Brain. The source holds these as a separate data set.
Experiment [7] addresses T1, Neuronal acetylcholine receptor (Rattus norvegicus). Description: Compounds was evaluated for their ability to enhance (+/-)-[3H]nicotine binding at a dose range 10 E -9 - 10 E -6 M was reported. Format: protein-complex assay. Put shortly: (§2)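 Bound ligand collected on poly-L-lysine-soaked glass-fibre filters, washed with cold Hepes and counted by liquid scintillation. Nonspecific binding defined with 10^-2 M (-)-nicotine. Triplicates, usually four homogenates. Enhancement tested by two-way ANOVA with linear/quadratic dose components, or pooled t-test.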

For experiment [8], the target named is Neuronal acetylcholine receptor. Description: Compounds was evaluated in vitro for ability to enhance and inhibit the binding of (+/-)-[3H]nicotine to the rat brain P2 fraction at binding site 1; 10e-10-10e-3. Put shortly: as §1
The target of experiment [9] is T1, Neuronal acetylcholine receptor (Rattus norvegicus). The source holds these as a separate data set.
For experiment [10] the target is unchanged. Description: Compounds was evaluate for their ability to enhance (+/-)-[3H]nicotine binding at a dose range 10 E -10 - 10 E -5 M was reported. Format: protein-complex assay. Put shortly: as §1
Experiment [11] shares this target. Description: Compounds was evaluate for their ability to enhance (+/-)-[3H]nicotine binding at a dose range 10 E -10 - 10 E -7 M was reported. Format: protein-complex assay. Put shortly:
as §2

For experiment [12], the target named is Neuronal acetylcholine receptor. As to the kind of experiment: Compound was evaluated for ability to enhance the binding of (+/-)-[3H]nicotine to the rat brain P2 fraction at binding site 1. Format: tissue-based. Put shortly: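 Whole-brain P2 fraction from female Sprague-Dawley rats (200–300 g), prepared at 4 °C, ~2 mg protein per tube. Triplicates, usually four homogenates. Enhancement assessed by two-way ANOVA or pooled t-test.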

In experiment [13] the target is T1, Neuronal acetylcholine receptor (Rattus norvegicus). The source holds these as a separate data set.
For experiment [14] the target is unchanged. Description: Compounds was evaluate for their ability to enhance (+/-)-[3H]nicotine binding at a dose range 10 E -10 - 10 E -6 M was reported. Format: protein-complex assay. Put shortly: as §1
Experiment [15] shares this target. Description: Compounds was evaluate for their ability to enhance (+/-)-[3H]nicotine binding at a dose range 10 E -8 - 10 E -4 M was reported. The format is protein-complex assay. Put shortly: as §1
Experiment [16] has the same target. This is another data set of the same source.
The target is the same in experiment [17]. Description: Compounds was evaluate for their ability to enhance (+/-)-[3H]nicotine binding at a dose range 10 E -12- 10 E -5 M was reported. The format is protein-complex assay. Put shortly: as §1

In the case of `CNC1(C)C2CCC(C2)C1(C)C` (stereo not given), the Mean enhancement of binding in [1] was determined as 16.4.
A word on the Kd: it is the concentration at which binding is half-saturated. On to `CC1CCNCC1`, for which the Kd in [2] turned out to be 3900 µM. The Mean enhancement of binding in experiment [3] was determined as 6.1.
On to `CN1CCC(O)CC1`, for which, in experiment [2], the Kd worked out at 3400 µM. Further, the Mean enhancement of binding in experiment [3] is 13.
Take `Cc1ccccn1`: the Kd in experiment [2] was determined as 0.05 µM; in experiment [4] it was 64000 µM. In addition, the Mean enhancement of binding in experiment [5] was 20.7.
Consider `C1CCNCC1` [PIPERIDINE], for which the Kd in experiment [2] was 0.12 µM; in experiment [6] it was 69 µM. Further, the Mean enhancement of binding in [7] amounted to 10.3.
As for `CC1CCCCN1` (stereo not given), the Kd in experiment [2] is 3200 µM; in [8] it was < 0.0001 µM.
`CN1CCC[C@H]1c1cccnc1`: the Mean enhancement of binding in experiment [9] was 4.7.
Turning to `CCc1ccncc1`, the Kd in experiment [2] was found to be 87 µM.
In the case of `CCCc1ccccn1`, the Kd in experiment [2] is 1.7 µM. The Mean enhancement of binding in experiment [10] turned out to be 15.2.
With `Nc1ccccn1` [2-AMINOPYRIDINE], in experiment [2], binding was characterised by a dissociation constant (Kd) of 200 µM. For the same molecule, the Mean enhancement of binding in experiment [11] was 12.4.
In experiment [2], `Oc1ccccn1` yielded a Kd of 880 µM. In addition, in experiment [3], the Mean enhancement of binding worked out at 10.
The matching figures for `Cc1cccc(C)n1`: 10000 µM and 3.1.
Turning to `CN1C(=O)CCC1c1cccnc1` (stereo not given), the Kd in experiment [2] was 4700 µM; in experiment [12], 0.62 µM.
Regarding `CN1[C@@H](CC(=O)c2ccccc2)CCC[C@H]1C[C@H](O)c1ccccc1`, the Mean enhancement of binding in [13] stood at 18.2.
As to `Nc1cccnc1`, in [2], the Kd worked out at 380 µM. Further, the Mean enhancement of binding in experiment [14] amounted to 2.4.
As to `ON1CCCCC1`, in [2], binding was put at a Kd of 6000 µM. Moreover, the Mean enhancement of binding in experiment [15] stood at 8.5.
Consider `C[N+](C)(C)CCOC(N)=O`, for which, in experiment [16], the Mean enhancement of binding was found to be 15.
In turn, `CC1CCCNC1` (stereo not given) registered a Kd in [2] of 890 µM. Also, in experiment [3], the Mean enhancement of binding amounted to 5.2.
With `CCc1ccccn1`, the Kd in [2] is 100 µM. Moreover, in experiment [14], the Mean enhancement of binding was determined as 10.9.
For the molecule `OC1CCCNC1` (stereo not given), in [2], the Kd worked out at 820 µM. For the same molecule, the Mean enhancement of binding in [3] was 8.6.
Molecule `CCC1CCCCN1` (stereo not given) showed a Kd in experiment [2] of 7900 µM.
In the case of `Cc1cccnc1` [3-METHYLPYRIDINE], in [12], the Kd turned out to be 1800 µM.
In experiment [2], `CN1CCCC1` [N-METHYL PYRROLIDINE (NMP)] returned a Kd of 52 µM. Further, the Mean enhancement of binding in experiment [14] came out at 4.1.
In the case of `Cc1ccncc1`, the Kd in [2] was 2200 µM. The Mean enhancement of binding in [3] turned out to be 6.6.
For `C1CCNC1` [PYRROLIDINE], the Mean enhancement of binding in experiment [14] was 4.5.
With `CN1[C@@H]2CC[C@H]1C[C@@H](OC(=O)C(CO)c1ccccc1)C2` (stereo not given in full), the Mean enhancement of binding in [17] amounted to 14.9.
In [2], `CCN1CCCCC1` gave a Kd of 3.3 µM. Also, the Mean enhancement of binding in [14] amounted to 23.
The molecule `CN1CCCCC1` yielded a Kd in experiment [2] of 1200 µM. Moreover, the Mean enhancement of binding in experiment [10] amounted to 10.
In experiment [2], `CCCC1CCCCN1` (stereo not given) showed a Kd of 97 µM.
In [2], `OC1CCNCC1` showed a Kd of 3000 µM. Also, the Mean enhancement of binding in experiment [3] is 4.
`c1ccncc1` [PYRIDINE] showed a dissociation constant Kd in experiment [2] of 3300 µM.
As for `CCc1cccnc1`, the equilibrium dissociation constant (Kd) in experiment [2] was determined as 9.5 µM. In addition, the Mean enhancement of binding in [14] was 5.4.

For the origin of these results see ChEMBL document CHEMBL1123034 (J Med Chem, 1985).
